Screening data deposited in PubChem BioAssay by The Scripps Research Institute Molecular Screening Center.
This is a sample that favours compounds with a hit; in the whole collection about 2.3% have one here.
pPAFAH inh: pPAFAH (human) enzyme inhibition; 1.5% of 330,000 active; AID 463082; recombinant pPAFAH, FP-rhodamine probe fluorescence polarization; Q13093; inhibition, % at 3.39 µM;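 active = inhibition above the mean inhibition across the screen plus 3 SD, cut at about 25% in these data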;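 note: inhibitors block binding of the rhodamine activity-based probe so polarization drops; 0% = enzyme with DMSO and 100% = wells lacking pPAFAH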
SIAE primary: blocks human sialic acid acetylesterase | Q9HAT2 | SIAE FP-Rh probe binding, fluorescence polarization | inhibition, % at 9.66 µM | 0.69% of 370,000 active | AID 1053197;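 active = inhibition above a cutoff: mean of compounds within the control limits plus 3 SD of those, cut at about 17% in these data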;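 note: 0% = plate median of compound wells and 100% = probe without SIAE protein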
Target sequence (Q9HAT2 whole entry, looked up): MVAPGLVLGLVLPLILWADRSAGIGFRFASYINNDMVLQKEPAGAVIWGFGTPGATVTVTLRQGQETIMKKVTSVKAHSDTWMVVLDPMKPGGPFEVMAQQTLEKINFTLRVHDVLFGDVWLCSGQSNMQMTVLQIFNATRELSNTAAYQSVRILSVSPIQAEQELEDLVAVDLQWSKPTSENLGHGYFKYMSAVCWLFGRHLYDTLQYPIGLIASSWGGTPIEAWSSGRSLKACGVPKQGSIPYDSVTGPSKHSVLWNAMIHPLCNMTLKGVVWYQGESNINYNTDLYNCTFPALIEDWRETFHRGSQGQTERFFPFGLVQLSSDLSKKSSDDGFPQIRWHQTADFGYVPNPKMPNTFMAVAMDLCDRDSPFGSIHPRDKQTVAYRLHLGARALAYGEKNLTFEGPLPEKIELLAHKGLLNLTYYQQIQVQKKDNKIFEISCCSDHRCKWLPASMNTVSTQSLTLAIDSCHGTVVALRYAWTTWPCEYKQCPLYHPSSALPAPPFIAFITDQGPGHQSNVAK
TCR CD3 inh: human TCR-CD3 binding inhibition | TAMRA-labeled TCR probe fluorescence, biochemical | 0.37% of 360,000 active | inhibition, % at 9.4 µM;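 note: recombinant mutant TCR 2C K166C tagged with TAMRA read by polarization; 0% = receptor in buffer alone and 100% = receptor with positive control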
ABHD4 inh: ABHD4 (mouse) inhibition, primary FP screen; Q8VD66; purified mABHD4, FP-Rh probe fluorescence polarization; inhibition, % at 8.92 µM; 0.54% of 370,000 active;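 active = inhibition exceeding the mean over every tested compound plus 3 SD, cut at about 30% in these data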;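 note: 0% = plate median of compound wells and 100% = S159A mutant with DMSO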
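Assay system: mABHD4 protein; medium: HEPES pH 7.0, NaCl, Pluronic buffer; dosing: 8.92 µM, single dose; schedule: 45 min + 60 min at 25 °C; signal: FP readout, ex 525 nm / em 598 nm; read-out: normalized percent inhibition of probe labeling; repeats: single replicate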
HTRA1 inh: blocks human HTRA1 serine peptidase | Q92743 | recombinant HTRA1, FP-rhodamine activity-based probe, fluorescence polarization | inhibition, % at 5.96 µM | 0.5% of 340,000 active | AID 504803; in the data active = inhibition above about 36%;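 note: 0% = enzyme with DMSO and 100% = wells lacking enzyme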
pPAFAH confirm: confirmation of human plasma PAF acetylhydrolase (pPAFAH) inhibitors. shares compounds with pPAFAH inh. recombinant pPAFAH, FP-Rh probe fluorescence polarization. inhibition, % at 3.39 µM. 72% of 2,300 active;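 active = mean inhibition of the triplicate above the hit cutoff set for the earlier primary screen, cut at about 25% in these data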;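 note: 0% = enzyme with DMSO and 100% = wells lacking pPAFAH enzyme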
HTRA1 conf: confirmation of human HTRA1 inhibitors; shares compounds with HTRA1 inh; recombinant HTRA1, FP-rhodamine activity-based probe, fluorescence polarization; inhibition, % at 5.96 µM; 66% of 1,600 active;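 active = mean inhibition over three repeats above a set limit taken from the earlier primary screen, cut at about 37% in these data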;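 note: 0% = HTRA1 with DMSO and 100% = wells lacking HTRA1; inhibitors block probe binding so polarization drops and inhibition rises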
BSA probe FL: BSA probe counter-screen for TCR-CD3 inhibitors; shares compounds with TCR CD3 inh; TAMRA-labeled BSA probe fluorescence counterscreen; inhibition, % at 9.4 µM; 10% of 1,200 active; in the data active = inhibition above about 23%;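 note: 0% = buffer low control and 100% = reference high control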
TCR-CD3 inh conf: confirmation of human TCR-CD3 interaction inhibitors. 48% of 1,200 active. TAMRA-labeled TCR probe fluorescence binding assay. shares compounds with TCR CD3 inh. inhibition, % at 9.4 µM. AID 652036
mABHD4 conf: confirmation of mouse ABHD4 inhibitors | AID 720658 | purified mABHD4, FP-Rh probe fluorescence polarization | inhibition, % at 8.92 µM | shares compounds with ABHD4 inh | 55% of 1,800 active;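 active = mean inhibition across replicates above the hit cutoff set in the primary screen, cut at about 30% in these data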;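 note: 0% = wild-type ABHD4 with DMSO and 100% = catalytically dead S159A mutant with DMSO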
* = called active by the depositor; x = no result given. Cut-off read from the data, not from the text of the source, unless noted: active = inhibition above about 19%; inactive = the rest.

SMILES	pPAFAH inh	SIAE primary	TCR CD3 inh	ABHD4 inh	HTRA1 inh	pPAFAH confirm	others
Cc1ccc2nc(N3CCC(C(=O)N4CCC5(CC4)OCCO5)CC3)sc2c1	10.8	4.3	-7.8	1.3	-4.1	x
CN(C)[C@@H]1C(=O)C(C(N)=O)=C(O)[C@@]2(O)C(=O)C3=C(O)c4c(O)cccc4[C@@](C)(O)[C@H]3[C@H](O)[C@@H]12	81.6*	9.7	45.5*	63.1*	50.8*	75.2*	HTRA1 conf=23.3;BSA probe FL=5.8;TCR-CD3 inh conf=27.4*
COc1ccccc1N1C(=O)NC(=O)/C(=C/c2ccc([N+](=O)[O-])s2)C1=O	51.2*	0.4	-22.1	-12.6	x	41.8*
O=C(COC(=O)Cc1ccccc1)NC12CC3CC(CC(C3)C1)C2	35.3*	-4.3	-5.0	1.6	-3.8	41.3*
N#CC1c2ccccc2-n2nncc2CN1C(=O)c1cccnc1 (stereo not drawn)	x	0.8	x	4.5	x	x
COc1ccc(/C=C2/C(=O)N(Cc3ccco3)C(=O)N(C(C)C)C2=O)cc1	11.1	-22.4	-12.5	-47.6	-8.4	x
Cn1c(=O)cc(OCC(=O)N2CCN(C3CCCCC3)CC2)c2ccccc21	8.1	1.8	-4.6	-1.1	1.0	x
Cc1cc(OCC(=O)NCc2cccnc2)c2c3c(c(=O)oc2c1)CCCC3	2.3	-2.9	1.1	-2.2	-3.3	x
Clc1cc(Cl)cc(CN2Cc3cc(Br)ccc3-n3nncc3C2)c1	x	2.4	0.1	-11.2	x	x
COc1ccc(N2C(=O)NC(=O)/C(=C\c3ccc([N+](=O)[O-])s3)C2=O)cc1	37.5*	-65.0	-53.5	-70.9	18.2	35.0*
CN1c2ccc(Br)cc2[C@H]2NCC[C@H]2[C@H]1CO	x	-4.7	x	2.4	x	x
CCc1ccc2nc(N3CCC(C(=O)N4CCC5(CC4)OCCO5)CC3)sc2c1	28.6*	-3.9	-2.8	-3.5	2.8	x
COC(=O)C1=C(c2ccc(OC(F)(F)F)cc2)C[C@@H]2CC[C@H]1N2C(=O)NCCc1ccccc1	30.2*	-0.9	3.9	13.8	-16.5	x
CN1C(=O)/C(=C/c2cccn2-c2ccc3ccccc3c2)C(=O)NC1=S	39.5*	11.4	-5.8	65.0*	60.0*	13.0	HTRA1 conf=12.1;mABHD4 conf=3.2
C[C@H](CO)N1C[C@H](C)[C@H](CN(C)C(=O)Oc2cccc3ccccc23)OCc2cnnn2CCCC1=O	x	-7.4	-7.5	-4.3	0.7	x
Cc1c2cnn(CC(=O)N3CCC4(CC3)OCCO4)c(=O)c2c(C)n1Cc1cccc(Cl)c1	4.7	3.7	-4.4	-0.5	7.5	x
O=c1[nH]c(=S)n(-c2ccc(Cl)cc2)c(O)c1C=Nc1ccc(N2CCOCC2)cc1	43.3*	-0.8	4.8	40.1*	7.2	20.3	mABHD4 conf=28.8
Cc1cccc(OCCn2cccc2/C=C2/C(=O)NC(=O)N(Cc3ccco3)C2=O)c1	21.7	12.1	3.2	-1.9	x	x
CCN(CC)c1ccc(N=Cc2c(O)n(-c3ccccc3)c(=O)[nH]c2=O)cc1	48.7*	9.4	6.1	67.0*	40.0*	-3.7	HTRA1 conf=17.9;mABHD4 conf=8.6
COC(=O)C1=C(c2ccccc2OCc2ccccc2)C[C@@H]2CC[C@H]1N2C(=O)NCc1ccc(OC)c(OC)c1	6.9	-3.9	-6.5	-9.5	-11.2	x
CC(C)N1C(=O)/C(=C/C=C/c2ccco2)C(=O)N(Cc2ccco2)C1=O	38.0*	-17.1	-42.9	-27.4	-13.8	0.8
O=C(c1ccc2nc(-c3ccco3)c(-c3ccco3)nc2c1)N1CCC2(CC1)OCCO2	61.5*	x	x	x	11.4	3.1
O=C1NC(=O)N(Cc2ccco2)C(=O)/C1=C/c1ccc(-c2cccc([N+](=O)[O-])c2)o1	66.2*	x	x	x	4.4	35.7*
O=C(Cn1ncc2c3ccccc3n(Cc3cccc(Cl)c3)c2c1=O)N1CCC2(CC1)OCCO2	40.4*	-1.4	9.9	-27.9	-18.7	36.9*
O=C(O)COc1cc(Cl)c(Cl)cc1Cl	x	-0.5	5.1	-4.2	x	x
SMILES	pPAFAH inh	SIAE primary	TCR CD3 inh	ABHD4 inh	HTRA1 inh	pPAFAH confirm	others
O=C(C1CCN(c2nc3ccc(Br)cc3s2)CC1)N1CCC2(CC1)OCCO2	36.4*	-8.6	5.7	-2.6	-1.2	25.9*
COc1ccc(N2C(=O)NC(=O)/C(=C/c3ccc([N+](=O)[O-])s3)C2=O)cc1	44.4*	-40.1	-55.7	-64.1	x	46.6*
O=C1NC(=O)N(Cc2ccco2)C(=O)/C1=C\c1cccn1CCOc1ccc(Cl)cc1	39.8*	-6.6	3.8	-13.2	8.5	3.1
COc1ccccc1N1C(=O)NC(=O)/C(=C\c2cnn(-c3ccccc3)c2)C1=O	2.3	-5.4	1.7	-0.6	-4.3	x
CCOc1ccc(N2C(=O)NC(=O)/C(=C\c3cc(OC)c(OC)cc3[N+](=O)[O-])C2=O)cc1	7.8	x	x	x	6.1	x
N=c1c2c(-c3ccccc3)c(-c3ccccc3)n(Cc3ccccc3)c2ncn1C1CCC(O)CC1 (stereo not drawn)	x	16.9	x	6.6	x	x
Cc1cc(C)cc(N2C(=O)NC(=O)/C(=C\c3cccn3-c3ccccc3)C2=O)c1	4.7	-4.5	2.1	-3.6	2.3	x
COC(=O)C1=C(c2ccc(OC(F)(F)F)cc2)C[C@@H]2CC[C@H]1N2C(=O)NCCNC(C)=O	-1.1	0.7	8.1	4.2	3.9	x
CC[C@H](C)/C=C(C)/C=C/C1=CC2=C(Cl)C(=O)[C@](C)(OC(C)=O)C(=O)C2=CO1	67.4*	x	x	x	70.4*	87.1*
CC1CCCN(c2ccc(C(=O)N3CCC4(CC3)OCCO4)cc2[N+](=O)[O-])C1 (stereo not drawn)	44.6*	-10.4	3.1	1.1	7.5	59.1*
CCOc1ccc2nc(N3CCC(C(=O)N4CCC5(CC4)OCCO5)CC3)sc2c1	9.7	-2.0	-2.4	0.5	4.2	x
O=C(O)c1cccc2c1NC(C(=O)O)C1CC(Sc3ccccc3[N+](=O)[O-])C(Cl)C21 (stereo not drawn)	95.7*	61.3*	37.4*	82.2*	92.8*	78.8*	HTRA1 conf=59.6*
CC(C)c1ccc(NC(=O)CCNC(=O)N2C[C@H]3C[C@@H](C2)c2cccc(=O)n2C3)cc1	3.9	-5.7	5.5	-0.3	-3.3	x
Oc1ccc(/C=N/NP(=S)(c2ccccc2)c2ccccc2)c(O)c1O	41.3*	-0.6	5.9	27.6	74.7*	63.0*	HTRA1 conf=85.0*
